Results published in ChEMBL document CHEMBL4316581, “Efforts in redesigning the antileukemic drug 6-thiopurine: decreasing toxic side effects while maintaining efficacy” (Medchemcomm, 2019).

How the values were obtained:
[1] = target: T1, UDP-glucose 6-dehydrogenase (Rattus norvegicus, UniProt O70199); experiment: Inhibition of UDPGDH in rat hepatocytes assessed as decrease in bilirubin diglucuronide level at 5 to 10 uM preincubated for 2 mins followed by UDPGA addition measured after 45 mins by HPLC analysis; format: cell-based; details: 0.75 h
T1 sequence (O70199 whole entry): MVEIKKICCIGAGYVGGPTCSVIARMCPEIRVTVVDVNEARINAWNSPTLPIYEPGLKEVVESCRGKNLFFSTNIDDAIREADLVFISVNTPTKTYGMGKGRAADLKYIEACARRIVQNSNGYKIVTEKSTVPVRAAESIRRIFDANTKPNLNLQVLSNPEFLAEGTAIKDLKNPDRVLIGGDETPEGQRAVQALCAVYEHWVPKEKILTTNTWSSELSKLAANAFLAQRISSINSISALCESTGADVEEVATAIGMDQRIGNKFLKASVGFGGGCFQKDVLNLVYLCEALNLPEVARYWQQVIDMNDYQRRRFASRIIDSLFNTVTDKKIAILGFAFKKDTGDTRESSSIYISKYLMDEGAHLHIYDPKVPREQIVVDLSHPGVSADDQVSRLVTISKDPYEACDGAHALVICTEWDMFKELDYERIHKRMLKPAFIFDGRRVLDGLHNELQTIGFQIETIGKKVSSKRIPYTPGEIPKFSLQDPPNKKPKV
How it was run: (§1)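 Rat liver microsomes (100 µg protein/mL) were used, with alamethicin 22 µg/mL, bilirubin 10 µM and MgCl2 0.88 mM in 50 mM potassium phosphate pH 7.4, at 37 °C with shaking under minimal light. Purine or no-purine control was preincubated 2 min before UDPGA (3.5 mM) started the reaction. Reactions were stopped with ice-cold methanol containing 200 mM ascorbic acid and centrifuged. Unconjugated bilirubin and mono- and diglucuronides were quantified by gradient HPLC against bilirubin calibration curves over a 45-min time course.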

REH = experiment: Cytotoxicity against human REH cells assessed as reduction in cell viability […] by Alamar Blue assay; format: functional, cell-based
[2] = target: T2, UDPGDH (UDP-glucose 6-dehydrogenase) (Rattus norvegicus, UniProt O70199); experiment: Inhibition of UDPGDH in rat hepatocytes assessed as decrease in bilirubin monoglucuronide level at 25 uM preincubated for 2 mins followed by UDPGA addition measured after 45 mins by HPLC analysis relative to control; format: cell-based; details: probe bilirubin (readout: bilirubin monoglucuronide level); how it was run: as §1
T2 sequence (O70199 whole entry): T1 sequence (O70199 whole entry)

[3] = target: T3, UDP-glucuronosyltransferase 1A1 (Rattus norvegicus, UniProt Q64550); experiment: Inhibition of UGT1A in rat hepatocytes assessed as decrease in bilirubin monoglucuronide level at 75 uM preincubated for 2 mins followed by UDPGA addition measured after 45 mins by HPLC analysis; format: ADME, cell-based; details: 0.75 h; how it was run: as §1
T3 sequence (Q64550 whole entry): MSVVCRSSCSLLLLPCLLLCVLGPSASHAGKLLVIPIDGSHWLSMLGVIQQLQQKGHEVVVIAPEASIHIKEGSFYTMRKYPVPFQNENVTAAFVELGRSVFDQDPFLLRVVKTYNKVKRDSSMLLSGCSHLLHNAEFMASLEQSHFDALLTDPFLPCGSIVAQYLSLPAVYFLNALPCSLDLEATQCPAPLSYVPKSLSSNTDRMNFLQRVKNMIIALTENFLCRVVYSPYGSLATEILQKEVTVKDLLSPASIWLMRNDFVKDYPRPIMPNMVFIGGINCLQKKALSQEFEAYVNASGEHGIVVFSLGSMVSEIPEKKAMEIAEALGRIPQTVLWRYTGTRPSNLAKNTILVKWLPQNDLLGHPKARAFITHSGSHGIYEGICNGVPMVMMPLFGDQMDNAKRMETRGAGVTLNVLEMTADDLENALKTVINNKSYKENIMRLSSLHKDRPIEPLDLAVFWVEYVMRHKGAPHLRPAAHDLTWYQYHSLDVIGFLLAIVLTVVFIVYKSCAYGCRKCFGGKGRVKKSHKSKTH

[4] = target: T2, UDPGDH (UDP-glucose 6-dehydrogenase); experiment: Inhibition of UDPGDH in rat hepatocytes assessed as decrease in bilirubin diglucuronide level at 50 uM preincubated for 2 mins followed by UDPGA addition measured after 45 mins by HPLC analysis relative to control; format: cell-based; details: probe bilirubin (readout: bilirubin diglucuronide level); how it was run: as §1
[5] = target: T2, UDPGDH (UDP-glucose 6-dehydrogenase); experiment: Inhibition of UDPGDH in rat hepatocytes assessed as decrease in bilirubin monoglucuronide level at 50 uM preincubated for 2 mins followed by UDPGA addition measured after 45 mins by HPLC analysis relative to control; format: cell-based; details: probe bilirubin (readout: bilirubin monoglucuronide level); how it was run: as §1
[6] = target: T2, UDPGDH (UDP-glucose 6-dehydrogenase); experiment: Inhibition of UDPGDH in rat hepatocytes assessed as decrease in bilirubin diglucuronide level at 25 uM preincubated for 2 mins followed by UDPGA addition measured after 45 mins by HPLC analysis relative to control; format: cell-based; details: probe bilirubin (readout: bilirubin diglucuronide level); how it was run: as §1
[7] = target: T3, UDP-glucuronosyltransferase 1A1; experiment: Inhibition of UGT1A in rat hepatocytes preincubated for 2 mins followed by UDPGA addition measured after 45 mins by HPLC analysis; format: ADME, cell-based; how it was run: as §1
[8] = target: T1, UDP-glucose 6-dehydrogenase; experiment: Inhibition of UDPGDH in rat hepatocytes after 20 to 120 secs by UV/Vis spectrophotometric analysis; format: cell-based
How it was run: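 Purified UDPGDH (0.1 unit/mL) was assayed spectrophotometrically at 340 nm and 25 °C in 150 mM Gly-Gly with saturating 3 mM NAD+. UDPG was varied (0.1, 0.05, 0.025, 0.02 mM) at several inhibitor concentrations. After 2 min thermal equilibration, the initial absorbance-versus-time rate was recorded. Runs were in triplicate; averaged slopes were plotted to derive inhibition values.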

[9] = target: T3, UDP-glucuronosyltransferase 1A1; experiment: Inhibition of UGT1A in rat hepatocytes assessed as increase in unconjugated bilirubin level at 75 uM preincubated for 2 mins followed by UDPGA addition measured after 45 mins by HPLC analysis; format: ADME, cell-based; details: 0.75 h; how it was run: as §1
[10] = target: T2, UDPGDH (UDP-glucose 6-dehydrogenase); experiment: Inhibition of UDPGDH in rat hepatocytes assessed as increase in unconjugated bilirubin level at 25 uM preincubated for 2 mins followed by UDPGA addition measured after 45 mins by HPLC analysis relative to control; format: cell-based; details: probe bilirubin (readout: unconjugated bilirubin level); how it was run: as §1
[11] = target: T3, UDP-glucuronosyltransferase 1A1; experiment: Inhibition of UGT1A in rat hepatocytes assessed as decrease in bilirubin diglucuronide level at 75 uM preincubated for 2 mins followed by UDPGA addition measured after 45 mins by HPLC analysis; format: ADME, cell-based; details: 0.75 h; how it was run: as §1
[12] = target: T2, UDPGDH (UDP-glucose 6-dehydrogenase); experiment: Inhibition of UDPGDH in rat hepatocytes assessed as decrease in bilirubin monoglucuronide level at 10 uM preincubated for 2 mins followed by UDPGA addition measured after 45 mins by HPLC analysis relative to control; format: cell-based; details: probe bilirubin (readout: bilirubin monoglucuronide level); how it was run: as §1
[13] = target: T1, UDP-glucose 6-dehydrogenase; experiment: Inhibition of UDPGDH in rat hepatocytes assessed as increase in unconjugated bilirubin level at 10 uM preincubated for 2 mins followed by UDPGA addition measured after 45 mins by HPLC analysis relative to control; format: cell-based; design: scale not given: the % may be the effect or the level left; details: 0.75 h; how it was run: as §1
[14] = target: T2, UDPGDH (UDP-glucose 6-dehydrogenase); experiment: Inhibition of UDPGDH in rat hepatocytes assessed as decrease in bilirubin diglucuronide level at 10 uM preincubated for 2 mins followed by UDPGA addition measured after 45 mins by HPLC analysis relative to control; format: cell-based; details: probe bilirubin (readout: bilirubin diglucuronide level); how it was run: as §1
[15] = target: T2, UDPGDH (UDP-glucose 6-dehydrogenase); experiment: Inhibition of UDPGDH in rat hepatocytes assessed as decrease in bilirubin diglucuronide level at 5 uM preincubated for 2 mins followed by UDPGA addition measured after 45 mins by HPLC analysis relative to control; format: cell-based; details: probe bilirubin (readout: bilirubin diglucuronide level); how it was run: as §1
[16] = target: T1, UDP-glucose 6-dehydrogenase; experiment: Inhibition of UDPGDH in rat hepatocytes assessed as increase in unconjugated bilirubin level at 5 uM preincubated for 2 mins followed by UDPGA addition measured after 45 mins by HPLC analysis relative to control; format: cell-based; design: scale not given: the % may be the effect or the level left; details: 0.75 h; how it was run: as §1
[17] = target: T2, UDPGDH (UDP-glucose 6-dehydrogenase); experiment: Inhibition of UDPGDH in rat hepatocytes assessed as decrease in bilirubin monoglucuronide level at 5 uM preincubated for 2 mins followed by UDPGA addition measured after 45 mins by HPLC analysis relative to control; format: cell-based; details: probe bilirubin (readout: bilirubin monoglucuronide level); how it was run: as §1
[18] = target: T1, UDP-glucose 6-dehydrogenase; experiment: Inhibition of UDPGDH in rat hepatocytes assessed as decrease in bilirubin monoglucuronide level at 10 uM preincubated for 2 mins followed by UDPGA addition measured after 45 mins in presence of regorafenib by HPLC analysis; format: cell-based; details: 0.75 h
[19] = target: T1, UDP-glucose 6-dehydrogenase; experiment: Inhibition of UDPGDH in rat hepatocytes assessed as decrease in bilirubin diglucuronide level at 10 uM preincubated for 2 mins followed by UDPGA addition measured after 45 mins in presence of regorafenib by HPLC analysis; format: cell-based; details: 0.75 h
[20] = target: T1, UDP-glucose 6-dehydrogenase; experiment: Inhibition of UDPGDH in rat hepatocytes assessed as decrease in bilirubin diglucuronide level at 10 uM after 45 mins in presence of UDPGA by HPLC analysis; format: cell-based; details: 0.75 h; how it was run: as §1
[21] = target: T4, UGT1A (UDP-glucuronosyltransferase 1A1) (Rattus norvegicus, UniProt Q64550); experiment: Inhibition of UGT1A in rat hepatocytes assessed as decrease in bilirubin diglucuronide level at 10 uM preincubated for 2 mins followed by UDPGA addition measured after 45 mins by HPLC analysis relative to control; format: ADME, cell-based; details: probe bilirubin (readout: bilirubin diglucuronide level); how it was run: as §1
T4 sequence (Q64550 whole entry): T3 sequence (Q64550 whole entry)

[22] = target: T3, UDP-glucuronosyltransferase 1A1; experiment: Inhibition of UGT1A in rat hepatocytes assessed as decrease in bilirubin monoglucuronide level at 10 uM after 45 mins in presence of UDPGA by HPLC analysis; format: ADME, cell-based; details: 0.75 h; how it was run: as §1
[23] = target: T4, UGT1A (UDP-glucuronosyltransferase 1A1); experiment: Inhibition of UGT1A in rat hepatocytes assessed as decrease in bilirubin monoglucuronide level at 10 uM preincubated for 2 mins followed by UDPGA addition measured after 45 mins by HPLC analysis relative to control; format: ADME, cell-based; details: probe bilirubin (readout: bilirubin monoglucuronide level); how it was run: as §1
[24] = target: T3, UDP-glucuronosyltransferase 1A1; experiment: Inhibition of UGT1A in rat hepatocytes assessed as decrease in bilirubin diglucuronide level at 10 uM after 45 mins in presence of UDPGA by HPLC analysis; format: ADME, cell-based; details: 0.75 h; how it was run: as §1

Sc1ncnc2nc[nH]c12 [MERCAPTOPURINE ANHYDROUS]
inhibition (INH) [1]: Active | IC50 (REH): 2.94 µM | inhibition at 0.75 h, 25 µM [2]: 19% | inhibition (INH) [3]: Not Active | inhibition at 0.75 h, 50 µM [4]: 26% | inhibition at 0.75 h, 50 µM [5]: 28% | inhibition at 0.75 h, 25 µM [6]: 12% | Ki [7]: > 100 µM | Ki [8]: 288 µM | inhibition (INH) [9]: Not Active | inhibition at 0.75 h, 25 µM [10]: 19% | inhibition (INH) [11]: Not Active

Fc1nc2c(S)ncnc2[nH]1
IC50 (REH): 4.71 µM | Ki [8]: 215 µM

Sc1ncnc2[nH]c(Cl)nc12
IC50 (REH): 3.95 µM | Ki [8]: 163 µM

O=c1[nH]c(=S)c2[nH]c(=O)[nH]c2[nH]1
inhibition (INH) [1]: Active | inhibition at 0.75 h, 10 µM [12]: 81% | IC50 (REH): > 10 µM | Activity [13]: 42% | inhibition at 0.75 h, 10 µM [14]: 86% | inhibition at 0.75 h, 5 µM [15]: 76% | inhibition (INH) [3]: Not Active | Activity [16]: 31% | inhibition at 0.75 h, 5 µM [17]: 71% | inhibition (INH) [18]: Active | inhibition (INH) [19]: Active | Ki [7]: > 100 µM | inhibition (INH) [20]: Not Active | Ki [8]: 7 µM | inhibition (INH) [9]: Not Active | inhibition (INH) [11]: Not Active

O=c1[nH]c(=S)c2nc[nH]c2[nH]1
IC50 (REH): > 10 µM | Ki [7]: > 100 µM | Ki [8]: 54 µM

Sc1ncnc2[nH]c(Br)nc12
IC50 (REH): 9.54 µM | Ki [8]: 192 µM

CNC(=O)c1cc(Oc2ccc(NC(=O)Nc3ccc(Cl)c(C(F)(F)F)c3)c(F)c2)ccn1 [REGORAFENIB]
inhibition at 0.75 h, 10 µM [21]: 96% | inhibition (INH) [22]: Active | inhibition at 0.75 h, 10 µM [23]: 89% | inhibition (INH) [24]: Active

Oc1nc2c(S)ncnc2[nH]1
IC50 (REH): 9.91 µM | Ki [7]: > 100 µM | Ki [8]: 14 µM

COc1cccc2c1C(=O)c1c(O)c3c(c(O)c1C2=O)C[C@@](O)(C(=O)CO)C[C@@H]3O[C@H]1C[C@H](N)[C@H](O)[C@H](C)O1 [DOXORUBICIN]
IC50 (REH): 0.285 µM
